From PubChem
MT stabilizer: microtubule stabilizers in HeLa cells; HeLa tubulin immunostaining HCS, 24 h; share of cells brighter than vehicle mean+2SD; % tubulin-high responders, % at 10 µM; 0.83% of 200,000 active; AID 2205;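 active means plate Z-score above 3 for both tubulin-high and condensed-nucleus cell shares, with cell loss under 80%, at 10 µM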;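 further: anti alpha tubulin signal scored within the nucleus-defined area of each cell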
WT yeast gro inh: growth inhibition of WT yeast, mitochondrial fusion screen; mitochondrial fusion phenotypic screen, WT strain; inhibition, % at 10 µM; 2.1% of 190,000 active; AID 1362; in the data active means inhibition above about 58%; tested in S. cerevisiae
Cl transport mod: KCC2 (human) Cl- transport modulation; Q9H2X9; KCC2 cells, thallium flux FluoZin-2 fluorescence; B-score of Tl+ flux slope (higher = more flux/activation; lower = inhibition) at 10 µM; 2.2% of 190,000 active; AID 1456;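 active means thallium flux slope and its plate-corrected score both differing from the plate sample mean at a set confidence after two filtering rounds, in either direction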;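 further: slope of fluorescence scaled to starting intensity during 10 to 20 s after thallium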
Target sequence (Q9H2X9 whole entry, looked up): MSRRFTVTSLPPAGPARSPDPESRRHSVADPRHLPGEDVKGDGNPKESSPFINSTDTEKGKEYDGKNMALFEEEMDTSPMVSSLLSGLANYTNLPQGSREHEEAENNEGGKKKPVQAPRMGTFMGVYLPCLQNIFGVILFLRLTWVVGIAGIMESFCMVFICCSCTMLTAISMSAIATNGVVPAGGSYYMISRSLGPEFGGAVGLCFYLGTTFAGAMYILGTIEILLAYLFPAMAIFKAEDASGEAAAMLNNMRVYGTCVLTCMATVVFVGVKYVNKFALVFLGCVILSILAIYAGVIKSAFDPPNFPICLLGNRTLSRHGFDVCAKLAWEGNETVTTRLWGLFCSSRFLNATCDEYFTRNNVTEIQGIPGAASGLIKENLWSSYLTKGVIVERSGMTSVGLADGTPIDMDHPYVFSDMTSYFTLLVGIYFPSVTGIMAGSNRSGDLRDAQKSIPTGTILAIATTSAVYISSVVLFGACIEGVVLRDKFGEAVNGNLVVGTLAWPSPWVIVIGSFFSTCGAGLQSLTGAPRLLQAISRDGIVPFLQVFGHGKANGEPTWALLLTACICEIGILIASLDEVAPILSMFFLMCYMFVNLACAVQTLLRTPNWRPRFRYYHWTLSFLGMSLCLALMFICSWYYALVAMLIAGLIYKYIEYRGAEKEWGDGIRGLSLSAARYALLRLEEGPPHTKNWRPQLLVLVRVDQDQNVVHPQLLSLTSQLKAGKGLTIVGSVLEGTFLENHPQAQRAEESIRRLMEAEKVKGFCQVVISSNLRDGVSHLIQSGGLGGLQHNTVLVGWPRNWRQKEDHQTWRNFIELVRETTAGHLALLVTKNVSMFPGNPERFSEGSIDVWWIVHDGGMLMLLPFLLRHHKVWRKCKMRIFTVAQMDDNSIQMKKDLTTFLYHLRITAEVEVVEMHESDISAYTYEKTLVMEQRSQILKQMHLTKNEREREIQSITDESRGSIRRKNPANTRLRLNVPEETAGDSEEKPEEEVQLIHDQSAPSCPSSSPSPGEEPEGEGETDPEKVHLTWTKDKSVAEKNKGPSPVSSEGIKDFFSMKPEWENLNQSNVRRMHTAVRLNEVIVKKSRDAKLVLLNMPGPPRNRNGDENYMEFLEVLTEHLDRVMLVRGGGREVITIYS
Pf gametocyte: inhibitors of late stage P. falciparum gametocyte viability; P. falciparum stage V gametocytes, ATP luminescence, 24 h; inhibition, % at 10.9 µM; 0.065% of 150,000 active;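 active means inhibition above the mean plus 3 SD of compounds within the control limits, set per campaign, cut at about 38% in these data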;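 further: 0% = DMSO wells and 100% = medium only without gametocytes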
bCat nuc transl: beta-catenin nuclear translocation modulation; HeLa beta-catenin nuclear translocation, immunofluorescence imaging; nuclear translocation activity, % at 5 µM; 0.3% of 190,000 active; AID 1665;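 active means nuclear translocation activity above 50% at 5 µM, with a well cell count of 50 or more; inconclusive means wells under 50 cells across six images, flagged as toxic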;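 further: per-cell ratio of nuclear to cytoplasmic median beta-catenin stain intensity; plate controls were DMSO negative control for no effect and GSK-3 inhibitor IX positive control for full effect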
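Test system: HeLa cells, endogenous beta-catenin; Compound: single 5 µM dose plus 0.02–20 µM confirmation series; Times: compound exposure 24 h at 37°C; Signal: fluorescence imaging of beta-catenin antibody stain plus DAPI; Read-out: % activation, nuclear-to-cytoplasmic median beta-catenin signal ratio per cell.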
* = called active by the depositor; ? = inconclusive; · = no result shown. Hits are enriched below; roughly 4% of the tested compounds scored in any of these assays.

SMILES | MT stabilizer | WT yeast gro inh | Cl transport mod | Pf gametocyte | bCat nuc transl
c1ccc2c(c1)CCOC2CNCCCN1CCCCC1 (stereo unspecified) | 1.8 | -17.7 | · | · | -0.4
CCCCNC(=O)[C@H]1C[C@H]1[C@@H](O)[C@H](CO)NC(=O)[C@H](COCc1ccccc1)NC(=O)OC(C)(C)C | · | · | · | 17.1 | ·
O=Nc1ccc(NOC(=O)c2ccccc2Br)cc1 | 3.4 | 58.7* | -1.41 | -13.3 | ·
COC(=O)C1=C(CSc2nc3ccccc3o2)NC(=O)NC1c1cc(C)ccc1C (stereo unspecified) | 3.1 | 75.4* | 0 | 17.8 | -0.7
Cc1ccc(Nc2nc(N)nc(CSc3nc4ccccc4s3)n2)cc1 | 1.8 | 86.3* | -2.4 | · | ·
CN(C)/C=C/C(=O)c1ccc(F)cc1F | · | · | 0.895 | -0.3 | 1.0
C=CCC1(C#N)C(SC)=NC2=C(C(=O)CC(C)(C)C2)C1c1ccc(Br)cc1 (stereo unspecified) | 2.5 | 73.8* | -1.77 | -25.1 | 5.2
CCOc1cccc2cc(C(=O)N3CCc4ccccc43)c(=O)oc12 | 2.4 | -8.0 | 0.123 | · | ·
CCCCn1c(N)c(NCC)c(=O)[nH]c1=O | 3.2 | -1.1 | -0.0266 | -17.9 | 0.6
Cc1cc(C)cc(C(=O)/C=C2\NC(=O)CS2)c1 | 1.7 | -9.0 | 6.44* | · | -4.7
CCOc1ccc(S(=O)(=O)N2c3ccccc3CC2C)cc1 (stereo unspecified) | 16.7* | 11.4 | -1.3 | 20.8 | 162.6*
COc1ccc2c(c1)C1C=CCC1C(c1cc3c(cc1Br)OCO3)N2 (stereo unspecified) | 38.5* | 18.5 | 0.501 | -16.0 | ·
Cc1ccc(NNC(=O)C(O)(c2cccc(C(F)(F)F)c2)c2cccc(C(F)(F)F)c2)cc1 | 2.9 | 82.7* | -0.811 | 4.2 | 0.2
Brc1ccc(CSc2nccn2-c2ccccc2)cc1 | 0.9 | 32.8 | · | 7.2 | ·
COc1ccc(Cn2nc(C)n(N(C)c3ncc(C(F)(F)F)cc3Cl)c2=O)cc1 | 1.9 | -7.0 | -0.419 | · | 0.4
CS/C(=N\S(=O)(=O)c1cccs1)Nc1ccc(F)c(Cl)c1 | 3.8 | 1.6 | -0.973 | 58.5* | -0.4
Cc1ccc(COc2ccccc2C(=S)N2CCCC2)cc1 | 2.3 | 60.6* | -0.542 | -4.7 | -0.5
COC(=O)c1c(NS(=O)(=O)Cc2ccccc2)sc2c1CCCC2 | 0.7 | -1.4 | 45.1* | · | ·
CC1=C(C(=O)OC(C)C)C(c2cccs2)C(C(=O)OC(C)C)=C(C)N1 | 1.2 | 18.6 | -1.49 | -12.2 | 2.5
COc1ccc(C2=Nn3c(nnc3-c3ccc(OC)cc3)SC2)cc1 | 29.3* | 6.0 | -0.295 | 4.7 | ·
O=C(/C=C/c1ccco1)Nc1nnc(-c2ccco2)s1 | 8.2* | -9.2 | 0.883 | · | 12.5
COC(C)c1oc2c(C)c3oc(=O)cc(C)c3cc2c1C (stereo unspecified) | · | · | · | -17.9 | ·
CNC(=S)Nc1ccc(C23CC4CC(CC(C4)C2)C3)cc1 | 3.8 | 68.0* | -0.223 | -6.6 | -0.5
COc1ccc(C2(C(=O)Nc3ccc(C)cc3)CCOCC2)cc1 | 1.2 | 2.4 | -1.28 | -21.9 | 2.0
Fc1ccc(-c2nnsc2Sc2ccccn2)cc1 | 4.0 | -2.8 | -0.183 | 1.4 | 1.5
SMILES | MT stabilizer | WT yeast gro inh | Cl transport mod | Pf gametocyte | bCat nuc transl
O=C(CSCC(=O)OCn1nnc2ccccc2c1=O)Nc1ccc(Cl)cc1 | 1.0 | 69.9* | -0.152 | · | ·
O=C(NCC1CCCO1)c1cccc(C(=O)NCC2CCCO2)c1 (stereo unspecified) | · | · | · | -28.8 | ·
CCCCNC(=S)N1CCN(c2ccccc2Cl)CC1 | 4.4 | 65.6* | -1.93 | 1.1 | -1.3
CCCc1cc2c(OC(=O)CC)c(-c3ccc(C(=O)OCC)o3)c(=O)oc2cc1OC | 1.8 | 9.2 | 0.596 | · | -1.2
CC(=O)NC(=S)NNC(=O)CCc1ccccc1 | 3.3 | -0.2 | 0.865 | -9.0 | 1.1
CCOC(=O)c1ccc(NC(=O)Nc2ccon2)cc1 | · | · | -0.11 | -2.3 | 93.4*
O=[N+]([O-])c1cccc(-c2noc(-c3ccco3)n2)c1 | · | · | 0.801 | 15.3 | 0.0
O=C(/C=C/c1ccco1)NC1=NCCS1 | 3.7 | -5.8 | -1 | · | 0.6
